In the library only some 2.5% were active in any assay of this set; here they are far more common.
SENP7 block: blocks the human protease SENP7 | Q9BQF6 | recombinant SENP7, Z-RLRGG-aminoluciferin luminescence, 40 min | inhibition, % at 5 µM | actives 1.5% (n = 330,000) | AID 434973;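 active = inhibition above about 50% at the single test dose, limit read from the data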
SENP6 inh: blocks the human protease SENP6; Q9GZR1; Recombinant SENP6 catalytic domain, aminoluciferin luminescence; inhibition, % at 10 µM; actives 1.8% (n = 330,000);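 active = inhibition above about 50% at the single tested dose, limit read from the data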
Target sequence (Q9GZR1 628-1112 limits assumed): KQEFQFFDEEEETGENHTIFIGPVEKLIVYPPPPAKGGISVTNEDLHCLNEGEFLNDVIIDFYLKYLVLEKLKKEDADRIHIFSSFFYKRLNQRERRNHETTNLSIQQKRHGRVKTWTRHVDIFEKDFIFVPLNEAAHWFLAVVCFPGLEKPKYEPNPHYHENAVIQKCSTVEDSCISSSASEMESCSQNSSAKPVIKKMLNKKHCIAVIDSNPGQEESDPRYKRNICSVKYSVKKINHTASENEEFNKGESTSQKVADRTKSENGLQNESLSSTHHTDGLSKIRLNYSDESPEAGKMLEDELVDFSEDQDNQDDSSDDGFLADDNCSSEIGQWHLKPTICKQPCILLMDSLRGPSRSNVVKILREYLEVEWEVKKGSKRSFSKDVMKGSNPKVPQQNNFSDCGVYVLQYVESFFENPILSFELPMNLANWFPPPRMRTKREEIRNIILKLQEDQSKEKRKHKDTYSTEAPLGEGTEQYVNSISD
SENP8 block-1: SENP8 (human) protease inhibition; inhibition, % at 20 µM; actives 0.64% (n = 360,000); Q96LD8; AID 602440; recombinant SENP8, Nedd8 substrate fluorescence; in the data active = inhibition mostly above about 40%, no sharp cut-off; inactive = mostly below about 27%
SENP8 block-2: blocks the human protease SENP8; purified SENP8, Z-RLRGG-aminoluciferin cleavage, luminescence; inhibition, % at 10 µM; actives 1.2% (n = 330,000); in the data active = inhibition above about 50%
SENP1 FRET inh: SENP1 (human) catalytic domain inhibition | recombinant SENP1 catalytic domain, CyPet-SUMO1-YPet FRET cleavage | inhibition, % at 10 µM | actives 0.21% (n = 360,000) | AID 624204;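 active = inhibition at least 30% at 10 µM, raw YFP signal under a set limit, fluorescence ratio 0.5 to 1.5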
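Material: hSENP1 catalytic domain, recombinant; medium: Tris pH 8 with BME, BSA, NP40 and catalase; compound: single concentration of 10 µM compound, 0.5% DMSO final; technique: FRET read of cyan and yellow fluorescence; timing: 50 min enzyme reaction, room temperature, light-protected; reagent: SFCypet-SUMO1-SFYpet substrate at 25 nM; control set: no-enzyme low, enzyme-DMSO high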
SENP8 confirm: confirmation of human SENP8 protease inhibitors | shares compounds with SENP7 block | Recombinant SENP8, Z-RLRGG-aminoluciferin luminescence, 60 min | inhibition, % at 12.5 µM | actives 40% (n = 6,200);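 active = mean inhibition across replicates above about 50%, limit read from the data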
SENP6 conf: confirmation of human SENP6 protease inhibitors; inhibition, % at 12.5 µM; actives 58% (n = 6,200); shares compounds with SENP7 block; recombinant SENP6, Z-RLRGG-aminoluciferin luminescence
SENP7 confirm: human SENP7 inhibition, confirmed; shares compounds with SENP7 block; recombinant SENP7, Z-RLRGG-aminoluciferin luminescence, 40 min; inhibition, % at 12.5 µM; actives 69% (n = 6,200); AID 488917
Casp3 SENP sel: selectivity test for SENP inhibitors: human caspase-3 inhibition; shares compounds with SENP7 block; purified caspase-3, Z-DEVD-aminoluciferin luminescence, 60 min; inhibition, % at 12.5 µM; actives 60% (n = 6,200); AID 488918;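 active = mean inhibition above about 50%, limit read from the data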
Target sequence (P42574 28-227 limits assumed): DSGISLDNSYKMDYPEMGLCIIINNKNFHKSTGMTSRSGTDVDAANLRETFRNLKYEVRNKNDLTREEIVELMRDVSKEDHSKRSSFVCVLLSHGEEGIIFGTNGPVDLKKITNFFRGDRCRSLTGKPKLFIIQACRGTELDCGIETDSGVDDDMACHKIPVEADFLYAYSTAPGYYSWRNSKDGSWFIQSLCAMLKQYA
SENP luc ctr: interferes with luciferase luminescence in SENP counter-screen | actives 39% (n = 6,200) | inhibition, % at 12.5 µM | Pre-incubated SENP8/Z-RLRGG-aminoluciferin, luciferase luminescence interference | shares compounds with SENP7 block | AID 488919;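 active = mean inhibition above about 50% when retested at one dose, limit read from the data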
A number is an active result.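 Rule for the calls, unless noted: active = mean inhibition above about 50% in the one-dose retest (limit read from the data); inactive = the rest.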

Results for O=C(c1ccc(-c2nnc(-c3ccccc3)o2)cc1)N1CCCCCC1 ?
SENP7 block: 93; SENP6 inh: 96; SENP8 block-1: inactive; SENP8 block-2: 88; SENP1 FRET inh: inactive; SENP8 confirm: inactive; SENP6 conf: inactive; SENP7 confirm: 60; Casp3 SENP sel: 69; SENP luc ctr: inactive

How did COc1cccc(Nc2nc(-c3ccc4c(c3)OCCO4)cs2)c1 do in these assays?
SENP7 block: inactive; SENP6 inh: 55.0; SENP8 block-1: inactive; SENP8 block-2: inactive; SENP1 FRET inh: inactive; SENP8 confirm: inactive; SENP6 conf: inactive; SENP7 confirm: 68.6; Casp3 SENP sel: inactive; SENP luc ctr: inactive

How did Cc1nnc(SCCC(=O)Nc2nc(-c3ccccc3)ns2)s1 do in these assays?
SENP7 block: inactive; SENP6 inh: 58.3; SENP8 block-1: inactive; SENP8 block-2: inactive; SENP1 FRET inh: inactive; SENP8 confirm: 53.9; SENP6 conf: 50.4; SENP7 confirm: 77.5; Casp3 SENP sel: inactive; SENP luc ctr: inactive

What do the screens show for `CCCC(=O)Nc1nc(-c2ccccc2)ns1`?
SENP7 block: inactive; SENP6 inh: inactive; SENP8 block-1: inactive; SENP8 block-2: inactive; SENP1 FRET inh: inactive

Results for Fc1ccc(C2=Nc3cccc4cccc(c34)N2)cc1 ?
SENP7 block: inactive; SENP6 inh: inactive; SENP8 block-1: inactive; SENP8 block-2: inactive; SENP1 FRET inh: inactive

Results for Cc1ccccc1N=C1N=C(N)c2ccccc21 ?
SENP7 block: inactive; SENP6 inh: inactive; SENP8 block-1: inactive; SENP8 block-2: inactive; SENP1 FRET inh: inactive

What do the screens show for `CCCc1cc(C(=O)Nc2cccnc2Cl)no1`?
SENP7 block: inactive; SENP6 inh: inactive; SENP8 block-1: inactive; SENP8 block-2: inactive; SENP1 FRET inh: inactive

Results for CCC(=O)OCCNc1cc(Sc2nc3ccccc3s2)c2nonc2c1[N+](=O)[O-] ?
SENP7 block: inactive; SENP6 inh: 72; SENP8 block-1: 60; SENP8 block-2: inactive; SENP1 FRET inh: inactive; SENP8 confirm: inactive; SENP6 conf: inactive; SENP7 confirm: inactive; Casp3 SENP sel: inactive; SENP luc ctr: inactive

What do the screens show for `CCCSc1nn2c(=O)c3ccccc3nc2s1`?
SENP7 block: inactive; SENP6 inh: 64; SENP8 block-1: inactive; SENP8 block-2: inactive; SENP1 FRET inh: inactive; SENP8 confirm: 67; SENP6 conf: 65; SENP7 confirm: 89; Casp3 SENP sel: 83; SENP luc ctr: 65

Results for N#CC1=C(N)Oc2cc(N)ccc2C1c1cccnc1 (centres undefined) ?
SENP7 block: inactive; SENP6 inh: inactive; SENP8 block-1: inactive; SENP8 block-2: inactive; SENP1 FRET inh: inactive

Results for COc1cccc(N2CCN(S(=O)(=O)c3ccc4c(c3)N(C(C)=O)CCO4)CC2)c1 ?
SENP7 block: inactive; SENP6 inh: inactive; SENP8 block-1: inactive; SENP8 block-2: inactive; SENP1 FRET inh: inactive

What do the screens show for `COc1cccc(-c2cc(NC=O)c3ncc(-c4ccc(F)c(Cl)c4)n3c2)c1`?
SENP8 block-1: inactive; SENP1 FRET inh: inactive

Results for O=C(c1ccccc1)N1CCN(C(=S)NCc2ccc3c(c2)OCO3)CC1 ?
SENP7 block: inactive; SENP6 inh: inactive; SENP8 block-1: inactive; SENP8 block-2: inactive; SENP1 FRET inh: inactive

What do the screens show for `O=C(Nc1cccnc1)c1cc2cc(Br)ccc2o1`?
SENP7 block: 92; SENP6 inh: 91; SENP8 block-1: inactive; SENP8 block-2: 85; SENP1 FRET inh: inactive; SENP8 confirm: 89; SENP6 conf: 88; SENP7 confirm: 100; Casp3 SENP sel: 91; SENP luc ctr: inactive

Results for CCO/C=C1/C(=O)N(c2ccccc2OC)C(=O)c2ccccc21 ?
SENP7 block: inactive; SENP6 inh: inactive; SENP8 block-1: inactive; SENP8 block-2: inactive; SENP1 FRET inh: inactive

Results for Clc1ccc(-c2cc(-c3ccccc3)on2)cc1 ?
SENP7 block: 58; SENP6 inh: inactive; SENP8 block-1: inactive; SENP8 block-2: inactive; SENP1 FRET inh: inactive; SENP8 confirm: inactive; SENP6 conf: inactive; SENP7 confirm: inactive; Casp3 SENP sel: inactive; SENP luc ctr: inactive

Results for CCCc1ccc(-c2ccc(C(=O)O)cc2)nc1 ?
SENP7 block: 67; SENP6 inh: 69; SENP8 block-1: inactive; SENP8 block-2: 59; SENP1 FRET inh: inactive; SENP8 confirm: 70; SENP6 conf: 66; SENP7 confirm: 90; Casp3 SENP sel: 73; SENP luc ctr: 70

How did CCCN1C(=O)/C(=C/c2nc3ccccc3c(=O)[nH]2)c2ccccc21 do in these assays?
SENP7 block: inactive; SENP6 inh: inactive; SENP8 block-1: inactive; SENP8 block-2: inactive; SENP1 FRET inh: inactive

What do the screens show for `O=c1c2ccccc2cnn1-c1ccc2ccccc2c1`?
SENP7 block: 82; SENP6 inh: 88; SENP8 block-1: inactive; SENP8 block-2: 67; SENP1 FRET inh: inactive; SENP8 confirm: 53; SENP6 conf: 77; SENP7 confirm: 94; Casp3 SENP sel: 80; SENP luc ctr: inactive

Results for N/C(=N\OC(=O)c1ccc(Cl)cc1)c1ccc(Cl)cc1 ?
SENP7 block: 53.8; SENP6 inh: inactive; SENP8 block-1: inactive; SENP8 block-2: inactive; SENP1 FRET inh: inactive; SENP8 confirm: inactive; SENP6 conf: inactive; SENP7 confirm: inactive; Casp3 SENP sel: inactive; SENP luc ctr: inactive

How did CC(C)c1ccc(OCc2ccc(C(=O)N(C)C)o2)cc1 do in these assays?
SENP7 block: inactive; SENP6 inh: inactive; SENP8 block-1: inactive; SENP8 block-2: inactive; SENP1 FRET inh: inactive

How did Cc1ccc(N=Nc2c(N)n(-c3ccccc3)[nH]c2=O)cc1 do in these assays?
SENP7 block: 82; SENP6 inh: 76; SENP8 block-1: inactive; SENP8 block-2: 54; SENP1 FRET inh: inactive; SENP8 confirm: inactive; SENP6 conf: inactive; SENP7 confirm: inactive; Casp3 SENP sel: inactive; SENP luc ctr: inactive

Results for N#CCC(=O)Nc1ccc(C(=O)Nc2cccc(S(N)(=O)=O)c2)cc1 ?
SENP7 block: inactive; SENP6 inh: inactive; SENP8 block-1: inactive; SENP8 block-2: inactive; SENP1 FRET inh: inactive

How did CCCn1ncc(CN2CCC(n3nccc3NC(=O)CCc3ccccc3)CC2)c1C do in these assays?
SENP7 block: inactive; SENP6 inh: inactive; SENP8 block-1: inactive; SENP8 block-2: inactive; SENP1 FRET inh: inactive

Results for CCOC(=O)c1ccc(S(=O)(=O)NNC(=O)c2ccc3c(c2)nc(C)n3CC)cc1 ?
SENP7 block: inactive; SENP6 inh: inactive; SENP8 block-1: inactive; SENP8 block-2: inactive; SENP1 FRET inh: inactive
